Screens deposited in PubChem BioAssay by Broad Institute.
DENV2 CPE – inhibitors of DENV2 cytopathic effect, primary screen, cell-based, plate reader, single concentration. DENV2-infected cells, cytopathic effect rescue. CPE inhibition, % at 9.99 µM. 350,000 tested, 1.7% active. AID 651640, 2012; in the data active = CPE inhibition above about 20%, passing the limit was not always enough; inconclusive = no clear call, values can overlap the other calls; tested in BHK-21 cells;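 also: 0% = median of neutral control wells and 100% = median of positive control wells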
E-selectin induc – E-selectin induction in HUVECs, primary screen, imaging, HUVEC, immunofluorescence imaging, single point; P16581; normalized: neutral wells 0, TNF-alpha wells 100; activation, % at 7.58 µM; 260,000 tested, 0.37% active; AID 686992, 2013;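 active = mean E-selectin-positive cell signal at least 10% of the positive control, reached in at least 60% of replicates, without over 20% cell loss; inconclusive = no rule given, readout overlaps actives, possibly toxicity-flagged; inactive = the rest, including those meeting only one limit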
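Read-out: % PE-positive cells | Test system: HUVEC | Doses: One compound dose added by pin transfer | Buffer or medium: EGM-2 over gelatin coat | Signal: Immunofluorescence imaging | Benchmarks: TNF-alpha, DMSO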
S100A4 MyoIIA – inhibitors of S100A4-myosin IIA peptide binding, primary screen, biochemical, fluorescence polarization, TAMRA-MyoIIA peptide; Protein S100-A4 (Homo sapiens), P26447; inhibition, % at 10.7 µM; 360,000 tested, 0.14% active; AID 652163, 2013;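 active = mean inhibition of at least 70% across replicates, with every replicate also reaching that level; inconclusive = mean inhibition reaches 70% but some replicates fall short; inactive = mean inhibition below 70%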
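assay system = human S100A4 monomer with TAMRA-labelled myosin IIA peptide | also added = labelled myosin peptide probe, 5 nM | incubation = 5 min between mix addition and reading | control set = DMSO and TFP controls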
XiGFP reactiv – activators of inactive X chromosome reactivation, primary screen, imaging, XiGFP fibroblasts, GFP high-content imaging, set 2 | XiGFP mouse fibroblasts, % GFP-positive cells imaging, 3 d; cells co-treated with 5-aza-dC sensitizer; scaled so ellipticine positive control = 100% | activation, % at 7.58 µM | 360,000 tested, 0.055% active | AID 743238, 2013;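 active = mean normalized replicate activation at least 10% and every replicate at or above 10%; inconclusive = only one of the two criteria met; inactive = mean below 10% and not all replicates reach 10%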;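 also: 0% = median of on-plate neutral control wells and 100% = ellipticine 6 µM median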
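Material: XiGFP fibroblasts, SV40-immortalized. Buffer or medium: DMEM plus 5-aza-dC sensitizer. Compound: single concentration per compound, delivered by pin transfer. Times: 3 days compound exposure. Controls: ellipticine 6 µM.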
* marks the source's active call; other numbers are inactive results; u = inconclusive; x = no result given. Compounds with a hit are over-represented: about 2% of the library has one in this group of screens.

SMILES	DENV2 CPE	E-selectin induc	S100A4 MyoIIA	XiGFP reactiv
C[C@@H]1CN([C@@H](C)CO)C(=O)c2cccc(NC(=O)c3ccc(-c4nccs4)cc3)c2O[C@H]1CN(C)Cc1ccc(Oc2ccccc2)cc1	u	71.0*	-1.1	-0.8
COCCOC(=O)c1c(NC(=O)CN(C)c2ccccc2)sc(C(N)=O)c1C	1.6	x	-31.7	0.3
Cc1cc2oc3ccc(NCCCN4CCOCC4)cc3c(=O)c2cc1C	37.4*	0.0	-4.3	-0.1
COc1ccccc1CCNC(=O)c1ccc(NC(=O)CC2SC(N3CCCCC3)=NC2=O)cc1 (stereo not drawn)	-2.5	0.2	-24.5	0.4
CC(=O)C1CN(S(=O)(=O)c2ccc(C)cc2)C(c2ccccc2)CC1C (stereo not drawn)	38.5*	-0.4	-3.0	0.0
O=C(NCCc1cccc(C(F)(F)F)c1)C1CCC(=O)N(CCc2cccc(F)c2)C1 (stereo not drawn)	1.5	x	0.1	0.0
CC(C)OC(=O)CCCNc1ccc([N+](=O)[O-])cc1[N+](=O)[O-]	52.6*	x	-0.7	0.1
CCCCN(c1ccccc1)S(=O)(=O)c1cccc(C(=O)Nc2c(C)n(C)n(-c3ccccc3)c2=O)c1	-11.8	x	-2.7	0.0
Cc1ccc(C(=O)N2CCN(c3ccccn3)CC2)cc1[N+](=O)[O-]	0.3	x	-0.1	0.0
CC(=O)N1[C@@H](CO)[C@@H](c2ccccc2)C12CN(Cc1nccs1)C2	3.6	-0.3	1.0	0.0
COc1ccc(CCn2c(C)cc(C(=O)CN3C(=O)C(=O)N(Cc4ccco4)C3=O)c2C)cc1	2.0	6.1	-12.0	34.3*
N#C[C@@H]1[C@H](c2ccccc2C2=CCCCC2)[C@H](CO)N1C(=O)NC1CCCC1	-6.7	0.0	130.8*	0.1
Cc1ccc(S(=O)(=O)Nc2ccc3c(c2)C(=O)N([C@H](C)CO)C[C@H](C)[C@@H](CN(C)S(=O)(=O)c2ccc(Cl)cc2)OCCCC[C@H](C)O3)cc1	36.8*	0.1	x	-0.1
CCOC(=O)c1cnc2cc(F)c(F)cc2c1N1CCOCC1	6.3	0.3	0.5	0.0
C=CCC[C@H](Cc1ccc(F)cc1)C(=O)OC[C@@H](Cc1c[nH]c2ccccc12)NC(=O)[C@@H](CC=C)CC(=O)N(CCO)Cc1ccccc1	20.9*	-0.1	-4.2	0.0
C[C@H](CO)N1C[C@H](C)[C@H](CN(C)C(=O)NC2CCCCC2)Oc2c(NC(=O)Nc3ccc(F)cc3)cccc2C1=O	8.2	-5.5	15.2	-0.2
C[C@H](CO)N1C[C@H](C)[C@H](CN(C)C(=O)Nc2ccc(F)cc2)Oc2ncc(C3=CCCCC3)cc2C1=O	32.5*	0.9	-4.2	0.7
O=C(c1ccccc1)N1[C@@H](CO)[C@@H](c2ccccc2)C12CN(Cc1nccs1)C2	25.3*	0.1	-2.3	0.0
CC(C)C(=O)Nc1c(-c2ccc(Cl)cc2)c(=O)c2ccccc2n1C	-1.3	x	-3.0	-0.1
COc1ccc(NC(=O)N(C)C[C@@H]2Oc3ccc(NS(C)(=O)=O)cc3CC(=O)N([C@@H](C)CO)C[C@H]2C)cc1	4.0	-0.1	-8.5	0.0
O=c1cc(CN2CCN(S(=O)(=O)c3ccccc3)CC2)nc2sccn12	6.8	x	2.0	0.0
O=C(CN1CCN(c2cccc(C(F)(F)F)c2)CC1)N(C1CC1)C1CCS(=O)(=O)C1 (stereo not drawn)	3.2	-0.2	-4.1	0.8
CC(C)NC(=O)N(C)C[C@@H]1Oc2ccc(NS(=O)(=O)c3ccccc3)cc2C(=O)N([C@H](C)CO)C[C@@H]1C	-6.3	0.0	111.9*	-0.1
CCCN(C)C[C@H]1Oc2ncc(-c3ccccc3)cc2C(=O)N([C@@H](C)CO)C[C@@H]1C	-7.8	x	1.4	x
Cc1ccc(S(=O)(=O)Nc2ccc3c(c2)C(=O)N([C@H](C)CO)C[C@@H](C)[C@@H](CN(C)S(=O)(=O)c2ccc(C)cc2)OCCCC[C@@H](C)O3)cc1	u	0.3	103.2*	1.5
O=C(O)C(Cc1ccccc1)NS(=O)(=O)c1ccc(Cl)cc1 (stereo not drawn)	-2.9	0.0	2.3	0.2
C[C@@H]1C=C(C(=O)N2CCN(Cc3ccc4c(c3)OCO4)CC2)O[C@H](OCc2ccc(CO)cc2)C1	2.4	x	5.9	x
O=C(NCc1cccs1)c1cccc(Nc2nc3ccc(Br)cc3[nH]2)c1	22.3*	x	-4.7	0.4
